Converted amounts (≈) assume the structure as drawn.
Key:
Format in all cases: functional
Staphylococcus aureus [1] = test: Antibacterial activity against methicillin-sensitive Staphylococcus aureus isolate 12-7
In short: (§1)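 MIC determined in vitro by a standard technique and defined as the lowest compound concentration giving complete inhibition of bacterial growth. The Gram-positive and Gram-negative panels were tested alongside gemifloxacin, levofloxacin and ciprofloxacin reference drugs.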

Staphylococcus aureus [2] = test: Antibacterial activity against methicillin-resistant Staphylococcus aureus isolate 12-3
In short: (§2)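 MIC determined in vitro by standard techniques, defined as the lowest compound concentration giving complete inhibition of bacterial growth. Gemifloxacin, levofloxacin and ciprofloxacin were tested alongside as reference drugs.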

[3] = test system: Staphylococcus epidermidis; test: Antibacterial activity against methicillin-sensitive Staphylococcus epidermidis isolate 12-3; in short: as §1
Klebsiella pneumoniae [4] = test: Antibacterial activity against Klebsiella pneumoniae isolate 12-2; in short: as §1
Klebsiella pneumoniae [5] = test: Antibacterial activity against extended-spectrum beta-lactamase-producing Klebsiella pneumoniae isolate 12-4; in short: as §1
Staphylococcus aureus [6] = test: Antibacterial activity against Staphylococcus aureus […]; in short: as §1
Streptococcus pneumoniae [7] = test: Antibacterial activity against Streptococcus pneumoniae isolate 12-2; in short: as §1
Escherichia coli [8] = test: Antibacterial activity against extended-spectrum beta-lactamase-producing Escherichia coli isolate 12-4; in short: as §1
Klebsiella pneumoniae [9] = test: Antibacterial activity against extended-spectrum beta-lactamase-producing Klebsiella pneumoniae isolate 12-1; in short: as §1
Staphylococcus aureus [10] = test: Antibacterial activity against methicillin-resistant Staphylococcus aureus isolate 12-15; in short: as §2
Escherichia coli [11] = test: Antibacterial activity against extended-spectrum beta-lactamase-producing Escherichia coli isolate 12-2; in short: as §1
Streptococcus pneumoniae [12] = test: Antibacterial activity against Streptococcus pneumoniae isolate 12-5; in short: as §1
[13] = test system: Staphylococcus epidermidis; test: Antibacterial activity against methicillin-resistant Staphylococcus epidermidis isolate 12-35; in short: as §2
Escherichia coli [14] = test: Antibacterial activity against Escherichia coli isolate 12-5; in short: as §1
Pseudomonas aeruginosa [15] = test: Antibacterial activity against Pseudomonas aeruginosa ATCC 27853; in short: as §1
Staphylococcus aureus [16] = test: Antibacterial activity against methicillin-sensitive Staphylococcus aureus isolate 12-10; in short: as §1
Escherichia coli [17] = test: Antibacterial activity against Escherichia coli ATCC 25922; in short: as §1
Escherichia coli [18] = test: Antibacterial activity against extended-spectrum beta-lactamase-producing Escherichia coli isolate 12-1; in short: as §1
Escherichia coli [19] = test: Antibacterial activity against Escherichia coli isolate 12-1; in short: as §1
Escherichia coli [20] = test: Antibacterial activity against Escherichia coli isolate 12-4; in short: as §1
Pseudomonas aeruginosa [21] = test: Antibacterial activity against Pseudomonas aeruginosa isolate 12-1; in short: as §1
Pseudomonas aeruginosa [22] = test: Antibacterial activity against Pseudomonas aeruginosa isolate 12-2; in short: as §1
[23] = test system: Staphylococcus epidermidis; test: Antibacterial activity against methicillin-resistant Staphylococcus epidermidis isolate 12-33; in short: as §2
[24] = test system: Staphylococcus epidermidis; test: Antibacterial activity against methicillin-resistant Staphylococcus epidermidis isolate 12-5; in short: as §2
Klebsiella pneumoniae [25] = test: Antibacterial activity against extended-spectrum beta-lactamase-producing Klebsiella pneumoniae isolate 12-2; in short: as §1
Klebsiella pneumoniae [26] = test: Antibacterial activity against Klebsiella pneumoniae isolate 12-4; in short: as §1
Klebsiella pneumoniae [27] = test: Antibacterial activity against Klebsiella pneumoniae isolate 12-1; in short: as §1
[28] = test system: Staphylococcus epidermidis; test: Antibacterial activity against methicillin-sensitive Staphylococcus epidermidis isolate 12-1; in short: as §1
Staphylococcus aureus [29] = test: Antibacterial activity against methicillin-resistant Staphylococcus aureus isolate 12-13; in short: as §2
Staphylococcus aureus [30] = test: Antibacterial activity against methicillin-sensitive Staphylococcus aureus isolate 12-6; in short: as §1
[31] = test system: Staphylococcus epidermidis; test: Antibacterial activity against methicillin-sensitive Staphylococcus epidermidis isolate 12-2; in short: as §1

| Structure (SMILES) | MIC (Staphylococcus aureus [1]) [µg/mL] | MIC (Staphylococcus aureus [2]) [µg/mL] | MIC [3] [µg/mL] | MIC (Klebsiella pneumoniae [4]) [µg/mL] | MIC (Klebsiella pneumoniae [5]) [µg/mL] | MIC (Staphylococcus aureus [6]) [µg/mL] | MIC (Streptococcus pneumoniae [7]) [µg/mL] | MIC (Escherichia coli [8]) [µg/mL] | MIC (Klebsiella pneumoniae [9]) [µg/mL] | MIC (Staphylococcus aureus [10]) [µg/mL] | MIC (Escherichia coli [11]) [µg/mL] | MIC (Streptococcus pneumoniae [12]) [µg/mL] | MIC [13] [µg/mL] | MIC (Escherichia coli [14]) [µg/mL] | MIC (Pseudomonas aeruginosa [15]) [µg/mL] | MIC (Staphylococcus aureus [16]) [µg/mL] | MIC (Escherichia coli [17]) [µg/mL] | MIC (Escherichia coli [18]) [µg/mL] | MIC (Escherichia coli [19]) [µg/mL] | MIC (Escherichia coli [20]) [µg/mL] | further results |
| --- | --- | --- | --- | --- | --- | --- | --- | --- | --- | --- | --- | --- | --- | --- | --- | --- | --- | --- | --- | --- | --- |
| CO/N=C1\CN(c2c(F)cc3c(=O)c(C(=O)O)cn4c3c2OC[C@@H]4C)CCC1N (some centres undefined) | 64 (≈ 158 µM) | 1 (≈ 2.47 µM) | 0.5 (≈ 1.24 µM) | 1 (≈ 2.47 µM) | 128 (≈ 317 µM) | 0.5 (≈ 1.24 µM) | 0.5 (≈ 1.24 µM) | 16 (≈ 39.6 µM) | 0.5 (≈ 1.24 µM) | 1 (≈ 2.47 µM) | > 128 | 0.5 (≈ 1.24 µM) | 0.5 (≈ 1.24 µM) | 128 (≈ 317 µM) | 32 (≈ 79.1 µM) | 0.25 (≈ 0.618 µM) | 8 (≈ 19.8 µM) | 128 (≈ 317 µM) | 4 (≈ 9.89 µM) | > 128 | MIC (Pseudomonas aeruginosa [21]): 16 µg/mL (≈ 39.6 µM); MIC (Pseudomonas aeruginosa [22]): 16 µg/mL (≈ 39.6 µM); MIC [23]: 0.5 µg/mL (≈ 1.24 µM); MIC [24]: 0.5 µg/mL (≈ 1.24 µM); MIC (Klebsiella pneumoniae [25]): 16 µg/mL (≈ 39.6 µM); MIC (Klebsiella pneumoniae [26]): 1 µg/mL (≈ 2.47 µM); MIC (Klebsiella pneumoniae [27]): 8 µg/mL (≈ 19.8 µM); MIC [28]: 0.5 µg/mL (≈ 1.24 µM); MIC (Staphylococcus aureus [29]): 1 µg/mL (≈ 2.47 µM); MIC (Staphylococcus aureus [30]): 0.5 µg/mL (≈ 1.24 µM); MIC [31]: 1 µg/mL (≈ 2.47 µM) |
| CNC1CCN(c2c(F)cc3c(=O)c(C(=O)O)cn(C4CC4)c3c2OC)C/C1=N\OC (centres undefined) | 0.125 (≈ 0.289 µM) | 0.25 (≈ 0.578 µM) | 0.25 (≈ 0.578 µM) | 2 (≈ 4.62 µM) | 0.5 (≈ 1.16 µM) | 0.25 (≈ 0.578 µM) | 0.125 (≈ 0.289 µM) | 32 (≈ 74 µM) | 16 (≈ 37 µM) | 0.25 (≈ 0.578 µM) | > 128 | 0.125 (≈ 0.289 µM) | 0.06 (≈ 0.139 µM) | 128 (≈ 296 µM) | 8 (≈ 18.5 µM) | 0.06 (≈ 0.139 µM) | 0.125 (≈ 0.289 µM) | > 128 | 4 (≈ 9.25 µM) | > 128 | MIC (Pseudomonas aeruginosa [21]): 16 µg/mL (≈ 37 µM); MIC (Pseudomonas aeruginosa [22]): 16 µg/mL (≈ 37 µM); MIC [23]: 0.125 µg/mL (≈ 0.289 µM); MIC [24]: 0.06 µg/mL (≈ 0.139 µM); MIC (Klebsiella pneumoniae [25]): 16 µg/mL (≈ 37 µM); MIC (Klebsiella pneumoniae [26]): 0.5 µg/mL (≈ 1.16 µM); MIC (Klebsiella pneumoniae [27]): 1 µg/mL (≈ 2.31 µM); MIC [28]: 0.25 µg/mL (≈ 0.578 µM); MIC (Staphylococcus aureus [29]): 0.25 µg/mL (≈ 0.578 µM); MIC (Staphylococcus aureus [30]): 0.06 µg/mL (≈ 0.139 µM); MIC [31]: 0.5 µg/mL (≈ 1.16 µM) |
| CNC1CCN(c2nc3c(cc2F)c(=O)c(C(=O)O)cn3C2CC2)C/C1=N\OC (centres undefined) | 0.5 (≈ 1.24 µM) | 1 (≈ 2.48 µM) | 0.5 (≈ 1.24 µM) | 0.5 (≈ 1.24 µM) | 0.125 (≈ 0.31 µM) | 0.5 (≈ 1.24 µM) | 0.5 (≈ 1.24 µM) | 16 (≈ 39.7 µM) | 16 (≈ 39.7 µM) | 1 (≈ 2.48 µM) | > 128 | 0.5 (≈ 1.24 µM) | 0.25 (≈ 0.62 µM) | > 128 | 2 (≈ 4.96 µM) | 0.25 (≈ 0.62 µM) | 0.125 (≈ 0.31 µM) | > 128 | 4 (≈ 9.92 µM) | > 128 | MIC (Pseudomonas aeruginosa [21]): 16 µg/mL (≈ 39.7 µM); MIC (Pseudomonas aeruginosa [22]): 16 µg/mL (≈ 39.7 µM); MIC [23]: 0.06 µg/mL (≈ 0.149 µM); MIC [24]: 0.25 µg/mL (≈ 0.62 µM); MIC (Klebsiella pneumoniae [25]): 16 µg/mL (≈ 39.7 µM); MIC (Klebsiella pneumoniae [26]): 0.125 µg/mL (≈ 0.31 µM); MIC (Klebsiella pneumoniae [27]): 0.5 µg/mL (≈ 1.24 µM); MIC [28]: 0.5 µg/mL (≈ 1.24 µM); MIC (Staphylococcus aureus [29]): 1 µg/mL (≈ 2.48 µM); MIC (Staphylococcus aureus [30]): 0.25 µg/mL (≈ 0.62 µM); MIC [31]: 2 µg/mL (≈ 4.96 µM) |
| CO/N=C1\CN(c2nc3c(cc2F)c(=O)c(C(=O)O)cn3C2CC2)CC1CN (centres undefined) [GEMIFLOXACIN] | 4 (≈ 10.3 µM) | 0.03 (≈ 0.077 µM) | 0.06 (≈ 0.154 µM) | 0.06 (≈ 0.154 µM) | 2 (≈ 5.14 µM) | < 0.008 | 0.25 (≈ 0.642 µM) | 2 (≈ 5.14 µM) | 2 (≈ 5.14 µM) | 0.03 (≈ 0.077 µM) | 16 (≈ 41.1 µM) | 0.25 (≈ 0.642 µM) | 0.008 (≈ 0.0205 µM) | 16 (≈ 41.1 µM) | 1 (≈ 2.57 µM) | 0.03 (≈ 0.077 µM) | 0.015 (≈ 0.0385 µM) | 8 (≈ 20.5 µM) | 0.125 (≈ 0.321 µM) | 16 (≈ 41.1 µM) | MIC (Pseudomonas aeruginosa [21]): 8 µg/mL (≈ 20.5 µM); MIC (Pseudomonas aeruginosa [22]): 16 µg/mL (≈ 41.1 µM); MIC [23]: 4 µg/mL (≈ 10.3 µM); MIC [24]: 0.015 µg/mL (≈ 0.0385 µM); MIC (Klebsiella pneumoniae [25]): 2 µg/mL (≈ 5.14 µM); MIC (Klebsiella pneumoniae [26]): 0.06 µg/mL (≈ 0.154 µM); MIC (Klebsiella pneumoniae [27]): 0.03 µg/mL (≈ 0.077 µM); MIC [28]: 0.06 µg/mL (≈ 0.154 µM); MIC (Staphylococcus aureus [29]): 0.015 µg/mL (≈ 0.0385 µM); MIC (Staphylococcus aureus [30]): 0.03 µg/mL (≈ 0.077 µM); MIC [31]: 0.25 µg/mL (≈ 0.642 µM) |

Reference: ChEMBL document CHEMBL2331542, “Synthesis and in vitro antibacterial activity of quinolone/naphthyridone derivatives containing 3-alkoxyimino-4-(methyl)aminopiperidine scaffolds” (2013)
